Source: ChEMBL document CHEMBL4610117 (J Med Chem, 2020)

How the values were obtained:
[1] = Clearance in human hepatocytes at 1 uM measured after 2 to 90 mins by LC-MS/MS analysis; assay type: ADME, cell-based, Hepatocyte
[2] = target: T1, Cyclin-G-associated kinase (Homo sapiens, UniProt O14976); assay: Binding affinity to wild-type human partial length GAK (G13 to Y338 residues) expressed in bacterial expression system by Kinomescan method
T1 sequence (O14976 whole entry): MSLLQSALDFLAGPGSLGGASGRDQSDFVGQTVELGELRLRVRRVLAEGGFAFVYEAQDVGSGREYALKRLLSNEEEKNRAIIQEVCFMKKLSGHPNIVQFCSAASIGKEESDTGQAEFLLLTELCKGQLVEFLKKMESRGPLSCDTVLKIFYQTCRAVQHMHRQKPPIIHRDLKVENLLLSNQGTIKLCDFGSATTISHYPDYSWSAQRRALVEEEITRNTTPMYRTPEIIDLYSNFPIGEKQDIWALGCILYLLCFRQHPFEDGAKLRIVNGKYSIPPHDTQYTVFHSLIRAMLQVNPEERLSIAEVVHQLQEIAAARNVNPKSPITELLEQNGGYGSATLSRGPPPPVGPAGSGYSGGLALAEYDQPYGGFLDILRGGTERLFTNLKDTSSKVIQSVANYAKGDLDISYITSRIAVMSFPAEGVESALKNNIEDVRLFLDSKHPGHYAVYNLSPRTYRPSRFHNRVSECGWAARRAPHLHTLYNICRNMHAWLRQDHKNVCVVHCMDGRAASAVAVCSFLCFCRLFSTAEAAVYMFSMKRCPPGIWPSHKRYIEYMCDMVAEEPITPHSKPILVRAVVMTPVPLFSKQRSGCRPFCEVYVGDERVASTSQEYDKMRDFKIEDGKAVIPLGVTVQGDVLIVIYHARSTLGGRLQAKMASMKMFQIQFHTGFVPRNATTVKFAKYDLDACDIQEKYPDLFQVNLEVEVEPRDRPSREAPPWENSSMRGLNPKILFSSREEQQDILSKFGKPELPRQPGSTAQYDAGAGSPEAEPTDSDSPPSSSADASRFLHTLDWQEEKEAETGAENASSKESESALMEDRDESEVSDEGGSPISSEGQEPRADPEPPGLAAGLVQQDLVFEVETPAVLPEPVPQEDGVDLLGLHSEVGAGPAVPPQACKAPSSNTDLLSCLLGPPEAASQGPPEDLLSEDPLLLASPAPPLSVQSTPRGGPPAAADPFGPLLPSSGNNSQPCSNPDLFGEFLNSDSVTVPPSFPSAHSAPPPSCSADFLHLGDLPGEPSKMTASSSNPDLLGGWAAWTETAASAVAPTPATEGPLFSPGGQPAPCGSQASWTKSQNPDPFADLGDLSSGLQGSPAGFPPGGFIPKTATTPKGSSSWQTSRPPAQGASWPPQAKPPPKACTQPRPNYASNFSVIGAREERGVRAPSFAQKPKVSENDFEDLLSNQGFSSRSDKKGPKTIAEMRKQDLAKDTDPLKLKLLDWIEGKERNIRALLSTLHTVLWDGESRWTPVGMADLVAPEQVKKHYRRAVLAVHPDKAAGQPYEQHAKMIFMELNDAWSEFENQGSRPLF

SU-DHL-8 = assay: Antiproliferative activity against human SUDHL8 cells assessed as reduction in cell viability measured after 4 days by celltiter-glo luminescent assay; assay type: functional, cell-based; settings: SU-DHL-8, 96 h
[3] = Protein binding in human plasma assessed as unbound fraction at 3 uM measured after 7 hrs by LC-MS/MS analysis; assay type: ADME, cell-free
[4] = target: Serine-protein kinase ATM (Homo sapiens, UniProt Q13315); assay: Inhibition of N-terminally FLAG-tagged recombinant full-length ATM (unknown origin) expressed in […] cells using biotin-PEG2-SVEPPLSQETFSD as substrate preincubated for 15 mins followed by substrate addition and measured after 90 mins by TR-FRET assay
Chain of Serine-protein kinase ATM (Q13315 whole entry): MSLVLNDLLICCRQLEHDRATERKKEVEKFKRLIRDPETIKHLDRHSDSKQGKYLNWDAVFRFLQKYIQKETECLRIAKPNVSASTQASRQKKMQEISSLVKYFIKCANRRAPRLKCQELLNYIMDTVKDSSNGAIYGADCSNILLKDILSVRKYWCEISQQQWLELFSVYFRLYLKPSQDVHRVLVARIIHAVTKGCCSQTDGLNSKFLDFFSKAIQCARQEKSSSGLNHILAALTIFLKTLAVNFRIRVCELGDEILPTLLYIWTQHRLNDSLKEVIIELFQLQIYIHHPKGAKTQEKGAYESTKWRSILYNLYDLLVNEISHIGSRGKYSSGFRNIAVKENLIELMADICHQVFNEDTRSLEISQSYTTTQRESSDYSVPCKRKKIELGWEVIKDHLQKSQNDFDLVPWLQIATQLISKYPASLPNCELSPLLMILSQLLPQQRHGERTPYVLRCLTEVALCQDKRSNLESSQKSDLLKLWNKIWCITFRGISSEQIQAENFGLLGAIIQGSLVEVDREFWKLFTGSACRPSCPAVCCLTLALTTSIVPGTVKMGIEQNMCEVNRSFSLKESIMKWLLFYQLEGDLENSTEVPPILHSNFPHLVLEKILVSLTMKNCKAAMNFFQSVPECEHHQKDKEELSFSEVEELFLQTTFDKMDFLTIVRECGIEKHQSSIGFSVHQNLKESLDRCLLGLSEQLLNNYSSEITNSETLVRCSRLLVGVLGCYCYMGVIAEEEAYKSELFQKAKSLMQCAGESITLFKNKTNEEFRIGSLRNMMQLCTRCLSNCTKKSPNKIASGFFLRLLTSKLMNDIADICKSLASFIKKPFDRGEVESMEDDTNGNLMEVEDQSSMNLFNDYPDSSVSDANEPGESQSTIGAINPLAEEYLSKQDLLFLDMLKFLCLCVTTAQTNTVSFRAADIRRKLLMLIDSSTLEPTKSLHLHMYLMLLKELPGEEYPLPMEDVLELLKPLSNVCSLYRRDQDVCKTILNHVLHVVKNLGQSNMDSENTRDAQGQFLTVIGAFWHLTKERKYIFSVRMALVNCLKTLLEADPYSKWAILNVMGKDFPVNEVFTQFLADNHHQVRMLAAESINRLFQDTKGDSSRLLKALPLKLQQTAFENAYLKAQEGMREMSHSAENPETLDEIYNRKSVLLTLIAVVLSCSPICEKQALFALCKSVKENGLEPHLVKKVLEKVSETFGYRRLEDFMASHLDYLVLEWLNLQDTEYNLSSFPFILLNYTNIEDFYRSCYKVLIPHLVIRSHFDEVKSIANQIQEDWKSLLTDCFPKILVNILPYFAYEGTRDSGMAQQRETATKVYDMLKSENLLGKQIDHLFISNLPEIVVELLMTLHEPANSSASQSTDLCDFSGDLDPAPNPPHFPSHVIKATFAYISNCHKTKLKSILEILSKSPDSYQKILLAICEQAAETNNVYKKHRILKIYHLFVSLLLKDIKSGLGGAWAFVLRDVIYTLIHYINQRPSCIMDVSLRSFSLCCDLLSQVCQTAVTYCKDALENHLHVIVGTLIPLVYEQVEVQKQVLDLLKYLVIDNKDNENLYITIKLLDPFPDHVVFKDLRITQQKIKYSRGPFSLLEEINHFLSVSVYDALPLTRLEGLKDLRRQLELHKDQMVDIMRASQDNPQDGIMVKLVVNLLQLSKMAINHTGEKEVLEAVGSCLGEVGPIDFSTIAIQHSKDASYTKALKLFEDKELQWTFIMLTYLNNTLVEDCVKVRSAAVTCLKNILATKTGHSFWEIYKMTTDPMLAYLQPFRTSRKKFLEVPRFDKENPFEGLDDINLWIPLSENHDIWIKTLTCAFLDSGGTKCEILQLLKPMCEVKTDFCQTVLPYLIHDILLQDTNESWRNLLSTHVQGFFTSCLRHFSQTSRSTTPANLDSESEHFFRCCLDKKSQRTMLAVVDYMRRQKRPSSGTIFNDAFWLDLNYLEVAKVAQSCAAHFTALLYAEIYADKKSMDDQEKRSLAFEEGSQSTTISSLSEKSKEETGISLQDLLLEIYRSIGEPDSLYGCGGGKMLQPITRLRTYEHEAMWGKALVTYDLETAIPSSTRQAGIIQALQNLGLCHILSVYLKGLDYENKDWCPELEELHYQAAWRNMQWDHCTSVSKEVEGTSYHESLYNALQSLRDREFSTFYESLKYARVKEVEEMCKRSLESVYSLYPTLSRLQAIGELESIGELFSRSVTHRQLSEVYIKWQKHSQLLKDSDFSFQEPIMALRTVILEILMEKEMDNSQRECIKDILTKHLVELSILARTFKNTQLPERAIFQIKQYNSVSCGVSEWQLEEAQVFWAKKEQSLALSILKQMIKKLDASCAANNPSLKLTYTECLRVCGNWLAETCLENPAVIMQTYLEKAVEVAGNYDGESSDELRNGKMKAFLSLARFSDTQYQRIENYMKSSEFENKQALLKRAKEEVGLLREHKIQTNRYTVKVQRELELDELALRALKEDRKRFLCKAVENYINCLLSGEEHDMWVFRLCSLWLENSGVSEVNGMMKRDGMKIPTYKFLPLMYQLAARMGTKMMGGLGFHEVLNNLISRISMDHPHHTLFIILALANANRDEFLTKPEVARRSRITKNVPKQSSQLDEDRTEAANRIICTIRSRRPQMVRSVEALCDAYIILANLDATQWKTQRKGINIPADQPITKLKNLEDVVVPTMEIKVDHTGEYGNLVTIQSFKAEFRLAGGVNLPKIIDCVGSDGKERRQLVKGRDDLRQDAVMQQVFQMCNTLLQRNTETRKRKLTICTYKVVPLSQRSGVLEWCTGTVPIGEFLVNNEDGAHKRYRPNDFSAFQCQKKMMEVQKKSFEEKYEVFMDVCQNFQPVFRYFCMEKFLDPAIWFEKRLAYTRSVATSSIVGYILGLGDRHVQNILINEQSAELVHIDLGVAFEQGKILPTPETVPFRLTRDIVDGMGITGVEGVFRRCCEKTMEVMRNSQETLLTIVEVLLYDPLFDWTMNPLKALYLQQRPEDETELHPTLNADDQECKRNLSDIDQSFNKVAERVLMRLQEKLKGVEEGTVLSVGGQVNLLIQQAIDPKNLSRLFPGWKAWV
How it was run: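 Full-length N-terminal FLAG ATM from HEK293-6E, anti-FLAG purified, typically 15 nM. Compound was pre-bound 15 min at 22 °C in HEPES pH 7.0 buffer with MgCl2, KCl, DTT, BSA and Igepal. The reaction ran with 10 μM ATP and 1 μM peptide (final) for 90 min at 22 °C and was stopped with EDTA, streptavidin-XL665 and Eu anti-phospho-p53(Ser15). […] 11 concentrations, 20 μM–0.07 nM, in duplicate.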

[5] = Apparent half life in Wistar rat at 0.3 to 0.5 mg/kg, iv administered as bolus dose by LC-MS/MS analysis; assay type: ADME, organism-based; settings: in vivo, read-out: t1/2(app) (converted)
[6] = Protein binding in rat plasma assessed as unbound fraction at 3 uM measured after 7 hrs by LC-MS/MS analysis; assay type: ADME, cell-free
[7] = Apparent half life in NMRI mouse at 0.3 to 0.5 mg/kg, iv administered as bolus dose by LC-MS/MS analysis; assay type: ADME, organism-based; settings: in vivo
[8] = Toxicity in NOD/SCID mouse xenografted with human CR5038 cells assessed as body weight loss at 20 mg/kg, po qd dosed every 2 days followed by 5 days for 2 weeks and subsequent dosing at 10 mg/kg interval measured on day 11 to 14 and 28 to 31 in presence of carboplatin relative to control; assay type: organism-based; settings: in vivo
[9] = Oral bioavailability in Beagle dog at 0.6 to 1 mg/kg by LC-MS/MS analysis; assay type: ADME, organism-based, Canis lupus familiaris; settings: in vivo
[10] = Toxicity in nude mouse xenografted with human SUM149 cells assessed as body weight loss at 20 mg/kg, po bid dosed every 3 days followed by 4 days interval in presence of olaparib relative to control; assay type: organism-based, SUM149PT; settings: in vivo
[11] = Inhibition of PI3K/AKT/mTOR signaling pathway in human MCF7 cells assessed as reduction in AKT phosphorylation at Ser473 residues measured after 30 mins by HTRF assay; settings: MCF7, 0.5 h

**Q.** With `C[C@@H]1COCCN1c1cc(-c2ccnn2C)c2ccnc(-c3ccn[nH]3)c2n1` [ELIMUSERTIB] as the compound, how does the CLH [1] read?
**A.** 0.41 L/h/kg

**Q.** What about the Kd [2] of the same compound?
**A.** 580 nM

**Q.** What about the IC50 (SU-DHL-8) of the same compound?
**A.** 9 nM

**Q.** What about the fraction unbound at 7 h, 3 µM [3] of the same compound?
**A.** 0.03

**Q.** What about the IC50 [4] of the same compound?
**A.** 1420 nM

**Q.** And the half-life [5]?
**A.** 78 min

**Q.** What about the fraction unbound at 7 h, 3 µM [6] of the same compound?
**A.** 0.17

**Q.** And the “t1/2(app)” value [7]?
**A.** 10.2 min

**Q.** And the Activity [8]?
**A.** < 10%

**Q.** What about the bioavailability [9] of the same compound?
**A.** 51%

**Q.** And the Activity [10]?
**A.** < 10%

**Q.** What about the IC50 [11] of the same compound?
**A.** 35 nM
